High-throughput results as filed in PubChem BioAssay.
GALR2 antag – GALR2 antagonists in receptor-expressing cells, primary screen; Galanin receptor type 2 (Homo sapiens), O43603; antagonist mode; inhibition, % at 4 µM; 140,000 compounds, 0.39% hits; AID 828, 2007;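 also: cells stimulated with galanin 1-16 at roughly its EC80; 0% = agonist challenge control and 100% = basal control without agonist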
Target sequence (O43603 whole entry, looked up): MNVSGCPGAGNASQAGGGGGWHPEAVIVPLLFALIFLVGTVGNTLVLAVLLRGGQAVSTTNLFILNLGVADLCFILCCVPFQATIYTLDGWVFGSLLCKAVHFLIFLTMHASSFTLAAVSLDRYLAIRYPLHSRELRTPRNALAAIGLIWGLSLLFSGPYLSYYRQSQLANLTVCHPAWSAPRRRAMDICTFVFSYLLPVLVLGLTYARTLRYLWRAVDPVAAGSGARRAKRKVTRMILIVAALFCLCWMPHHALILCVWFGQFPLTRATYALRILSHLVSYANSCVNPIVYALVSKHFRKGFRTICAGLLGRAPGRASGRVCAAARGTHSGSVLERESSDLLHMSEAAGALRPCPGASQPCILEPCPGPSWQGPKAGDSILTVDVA
S1P2 antag – human S1P2 receptor antagonists, primary screen, cell-based; 97,000 compounds, 0.21% hits; inhibition, % at 5 µM; Sphingosine 1-phosphate receptor 2 (Homo sapiens), O95136; cell-based S1P2 antagonist assay, inhibition at 5 uM; in the data active = inhibition above about 45%;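 also: CRE beta-lactamase reporter cells expressing human S1P2 stimulated with S1P; 0% = agonist at EC80 alone and 100% = agonist plus reference antagonist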
S1P2 agonist – S1P2 receptor agonists, primary screen, cell-based; Sphingosine 1-phosphate receptor 2 (Homo sapiens), O95136; S1P2-expressing cell line, agonist reporter read-out; activation, % at 4.5 µM; 97,000 compounds, 0.46% hits; AID 729, 2007; in the data active = activation above about 16%;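 also: 0% = vehicle low control and 100% = maximal reference agonist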
Rev-RRE block – HIV-1 Rev-RRE binding inhibitors, primary screen, biochemical, FRET, protein-RNA interaction | P05866 | Rev peptide-RRE RNA binding | inhibition, % at 8 µM | 97,000 compounds, 0.79% hits | AID 704, 2007;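 active = inhibition above the screen-wide mean plus 3 SD, cut at about 35% in these data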;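 also: 0% = median DMSO wells and 100% = median Neomycin B control wells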
Target sequence (P05866 whole entry, looked up): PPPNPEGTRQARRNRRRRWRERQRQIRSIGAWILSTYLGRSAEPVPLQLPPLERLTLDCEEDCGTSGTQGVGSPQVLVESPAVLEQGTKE
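Material: labelled RRE RNA duplex and labelled Rev peptide / Buffer or medium: HEPES pH 7.5 salt buffer with EDTA / Compound dosing: single point, 8 µM final nominal compound concentration / Benchmarks: DMSO low control, neomycin B high control / Timing: 5 min preincubation and 15 min binding, 25 °C / Technique: FRET fluorescence readout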
GALR2 ag – GALR2 receptor agonists, primary screen, cell-based | GALR2-expressing cells, agonist activation read-out | 140,000 compounds, 0.48% hits | Galanin receptor type 2 (Homo sapiens), O43603 | activation, % (no concentration beside the values); in the data active = activation above about 5%, passing the limit was not always enough;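 also: 0% = vehicle buffer wells and 100% = reference agonist at full effect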
GALR2 blk conf – GALR2 antagonists, retest of hits, confirmation, cell-based; GALR2-expressing cells, antagonist mode, inhibition; inhibition, % at 4 µM; shares compounds with GALR2 antag; 480 compounds, 60% hits;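 also: cells stimulated with galanin at about its EC80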
BLA inh counter – inhibitors of NFAT-driven beta-lactamase reporter, confirmation, counter-screen for GALR2 antagonist project, CHO NFAT-bla cells, FRET readout. shares compounds with GALR2 antag. thapsigargin-stimulated. inhibition, % at 4.2 µM. 480 compounds, 36% hits;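 active = inhibition above the mean inhibition across tested compounds plus 3 SD, cut at about 27% in these data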;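 also: 0% = 500 nM thapsigargin stimulated wells and 100% = unstimulated BSA only wells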
Numbers without * were called inactive; . = no result shown; [ ] = dose if it differs, or a comment. Only some compounds are listed: those with a hit (about 1.6% of all), similar ones and a draw of the others. Rule as the data show it, unless noted: active = inhibition above about 27%; inactive = the rest.

SMILES	GALR2 antag	S1P2 antag	S1P2 agonist	Rev-RRE block	GALR2 ag	GALR2 blk conf	BLA inh counter
CCOc1ccc(-n2nc3c(-n4ncc(C#N)c4N)nnc(C)c3c2C)cc1	-13	-32	-3	4	0	.	.
CC(C)(C)c1ccc(OCCNC(=S)NC(=O)c2cccnc2)cc1	0	.	.	.	-1	.	.
O=C(Cc1ccccc1)N/N=C/c1ccc(-c2ccc([N+](=O)[O-])cc2)o1	5	.	.	.	1	.	.
COC(=O)c1ccc(N2CCN(S(=O)(=O)c3ccc(C)cc3)CC2)c([N+](=O)[O-])c1	10	29	-7	10	-3	.	.
O=C(OCn1ncc(Cl)c(Cl)c1=O)c1ccc(F)cc1	91*	80*	-2	2	-3	93*	86*
Cc1ccc(NC(=O)/C=C/c2ccc([N+](=O)[O-])s2)c(C)c1	33*	.	.	.	1	54*	55*
CCc1ccc2c(c1)/C(=C/C(=O)c1cccs1)C(=O)N2	28*	13	-4	6	2	35*	22
CN(C)c1nc(Nc2ccc(Cl)cc2)nc(OCC#N)n1	35*	-8	-5	4	-2	30*	14
CC(C)n1nc(C(=O)Oc2cccc(Cl)c2Cl)c2ccccc2c1=O	-3	.	.	.	0	.	.
Cc1nn(-c2ccc([N+](=O)[O-])cc2)c2c1C(c1cccc(Br)c1)N1C(=N2)C(=O)Nc2ccccc21 (stereo unspecified)	6	.	.	.	0	.	.
O=C(NC(Cc1ccccc1)C(=O)Oc1ccc2c(C(F)(F)F)cc(=O)oc2c1)OCc1ccccc1 (stereo unspecified)	32*	.	.	.	0	20	23
COc1ccc(/C=C(\C#N)c2nc3ccc(C)cc3[nH]2)cc1Oc1ccc(C(F)(F)F)cc1[N+](=O)[O-]	-11	-2	-5	23	-1	.	.
O=C(CN1C(=O)NC2(CCCCC2)C1=O)Nc1ccccc1Cl	10	.	.	.	-1	.	.
Cc1cc(C)c2[nH]c(=O)c(CN(Cc3cccs3)C(=S)NCc3ccco3)cc2c1	-5	.	.	.	0	.	.
CC(=O)Nc1ccc(C(=O)CSc2cc(C)c3cccc(C)c3n2)cc1	6	.	.	.	1	.	.
Cc1nn(-c2nc3ccccc3s2)c(N)c1-c1ccc(Cl)cc1	0	31	-1	13	-2	.	.
CCOC(=O)c1sc(NC(=O)c2cc(-c3ccccc3C)nc3ccccc23)c(C#N)c1C	-12	-19	-5	10	-1	.	.
Cc1cccc2sc(NC(=O)C3CCN(S(=O)(=O)c4cc([N+](=O)[O-])ccc4Cl)CC3)nc12	27*	.	.	.	-1	22	21
CCN(CC)c1ccc(/C=C(/C#N)c2nc3ccc(C)cc3[nH]2)c(OC(C)C)c1	34*	20	7	138*[fluorescence artefact?]	-4	30*	37*
CCCC(=O)OCCn1c(Br)nc2c1c(=O)[nH]c(=O)n2C	30*	-5	-13	7	-1	25	0
CC1CCC(NC(=O)c2ccc(NC(=O)c3ccc(=O)[nH]c3)cc2)CC1 (stereo unspecified)	1	.	.	.	-2	.	.
Cc1cc(C)c(S(=O)(=O)NCc2ccncc2)c(C)c1	31*	47*	-5	7	1	35*	9
COc1cccc(C2=CC(c3ccccc3)n3ncnc3N2)c1 (stereo unspecified)	27*	25	-7	42*	-1	30*	36*
CCCCNS(=O)(=O)c1ccc(S(=O)(=O)NCc2ccncc2)cc1	27*	19	-4	5	-2	20	13
CCOCCCNc1ncnc2c1[nH]c1ccccc12	29*	20	-5	9	-1	25	16
SMILES	GALR2 antag	S1P2 antag	S1P2 agonist	Rev-RRE block	GALR2 ag	GALR2 blk conf	BLA inh counter
COc1cc(NC(=O)C2CCCCC2)c(OC)cc1NC(=O)c1ccco1	9	23	-7	5	-2	.	.
COc1cccc(C2C=C(c3cccs3)Nc3ncnn32)c1OC (stereo unspecified)	10	26	-11	19	0	.	.
Cc1cccc(NC(=O)/C=C/c2ccc([N+](=O)[O-])s2)c1	32*	.	.	.	0	46*	47*
Cc1ccccc1Oc1cc(-n2ncc(Cl)c(Cl)c2=O)ncn1	82*	.	.	.	-2	97*	103*
Cc1ccccc1-c1nc2ccccc2[nH]1	-1	-14	0	4	-2	.	.
Cc1ccc(-c2nc3ccccc3c(=O)n2Cc2ccccc2)cc1	-8	.	.	.	-1	.	.
Cc1[nH]c2ccccc2c1/C=C(\C#N)C(=O)NCc1ccccc1	32*	.	.	.	0	22	4
O=C(Nc1cccc(F)c1)c1sc(Cl)nc1-c1ccccc1	27*	.	.	.	-2	14	11
Cc1ccc(NC(=O)CN(C)C(=O)Cn2ncc(Cl)c(Cl)c2=O)cc1	60*	.	.	.	-2	83*	33*
CCN1C(=O)N/C(=C/c2ccc(C)o2)C1=O	-2	.	.	.	-2	.	.
COc1cc(C(=O)N/N=C2\CCS(=O)(=O)c3ccc(F)cc32)cc(OC)c1OC	2	.	.	.	-1	.	.
COc1ccccc1N(C(=O)c1cncc(Br)c1)c1nc(-c2ccc(C)cc2)cs1	-4	.	.	.	-1	.	.
COC(=O)/C(=C1/Oc2cc(C)oc(=O)c2S1)C(F)(F)F	61*	.	.	.	-2	66*	51*
CONc1nc(NC(C)(C)C)nc(OCC#N)n1	4	.	.	.	-1	.	.
CC1=C(C)/C(=N\OS(=O)(=O)c2ccccc2)C=CC1=O	77*	96*	-1	7	-2	78*	71*
Cc1cc(N2C(=O)C=CC2=O)c([N+](=O)[O-])cc1C	45*	.	.	.	-2	46*	71*
CCSc1nnc(C)c(=O)n1COC(=O)c1ccc(S(=O)(=O)N2CCCC2)cc1	-8	.	.	.	-1	.	.
Cc1nn(-c2ccccc2)c2c1C(c1ccc(O)c(O)c1)N1C(=N2)C(Nc2ccccc2)=Nc2ccccc21 (stereo unspecified)	47*	85*	-12	7	2	37*	59*
Cc1ccc2cc(/C=N/Nc3nc4ccccc4[nH]3)c(Cl)nc2c1	98*	.	.	.	-3	23	14
CCN(CC)c1ccc(/C=C2/SC(=O)N(C(C)C)C2=O)o1	45*	.	.	.	3	3	5
O=C(CSc1nnnn1C1CCCC1)NCc1ccccc1	-3	15	-3	3	-1	.	.
CCCCOc1ncnc2c1[nH]c1ccccc12	36*	31	-10	3	-2	45*	14
COc1cc(C(=O)NCC(=O)N/N=C(/C)c2cccs2)cc(OC)c1OC	4	.	.	.	-1	.	.
COC(=O)CSc1nc(C)cc(C(F)(F)F)c1C#N	-3	-4	-1	11	-1	.	.
